Assay results reported in ChEMBL document CHEMBL3856209, “Novel pyrazolopyridine derivatives as potential angiogenesis inhibitors: Synthesis, biological evaluation and transcriptome-based mechanistic analysis” (Eur J Med Chem, 2016).

Tests used:
Assay type in all cases: functional, Homo sapiens
HUVEC [1] = assay: Effect on HINT3 gene expression in serum-starved HUVEC after 6 hrs by microarray analysis relative to control
Method in brief: (§1)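 Confluent, serum-starved HUVEC (pooled from 3–5 donors, passage ≤4) treated with 2 μM compound or vehicle with 2.5% FBS for 6 h or 24 h. Total RNA hybridized to Illumina Human-HT12 arrays. Data were background-corrected, vst-transformed and rsn-normalized. Hits called by moderated paired t-test versus DMSO-treated cells, p < 0.05 and log2 fold change >|0.5|.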

HUVEC [2] = assay: Effect on RNA18S5 gene expression in serum-starved HUVEC after 6 hrs by microarray analysis relative to control
HUVEC [3] = assay: Effect on RNA18S5 gene expression in serum-starved HUVEC after 24 hrs by microarray analysis relative to control
HUVEC [4] = assay: Effect on SND1-IT1 gene expression in serum-starved HUVEC after 24 hrs by microarray analysis relative to control
HUVEC [5] = assay: Effect on RETSAT gene expression in serum-starved HUVEC after 6 hrs by microarray analysis relative to control
HUVEC [6] = assay: Effect on SLC30A7 gene expression in serum-starved HUVEC after 24 hrs by microarray analysis relative to control
HUVEC [7] = assay: Effect on CDC20 gene expression in serum-starved HUVEC after 6 hrs by microarray analysis relative to control
Method in brief: (§2)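 Serum-starved confluent HUVEC treated with 2 μM compound or DMSO in 2.5% FBS for 6 h or 24 h; RNA hybridized to Illumina Human-HT12 arrays. Data background-corrected, vst-transformed and rsn-normalized. Differential probes called by moderated paired t-test (limma) at p < 0.05 and log2 fold change >|0.5| vs DMSO.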

HUVEC [8] = assay: Effect on BIRC5 gene expression in serum-starved HUVEC after 6 hrs by microarray analysis relative to control; method in brief: as §2
HUVEC [9] = assay: Effect on FILIP1L gene expression in serum-starved HUVEC after 6 hrs by microarray analysis relative to control; method in brief: as §1
HUVEC [10] = assay: Effect on ITGA2 gene expression in serum-starved HUVEC after 24 hrs by microarray analysis relative to control; method in brief: as §1
HUVEC [11] = assay: Effect on MBNL2 gene expression in serum-starved HUVEC after 24 hrs by microarray analysis relative to control
Method in brief: (§3)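 Serum-starved confluent HUVEC (pooled from 3–5 donors, passage ≤4) were treated with 2 μM compound or vehicle in 2.5% FBS for 6 h or 24 h, and total RNA was isolated. Hybridization was on Illumina Human-HT12. Data were processed with bgAdjust, vst and rsn normalization. Changes versus DMSO were called by moderated paired t-test at p < 0.05 and |log2 fold change| > 0.5.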

HUVEC [12] = assay: Effect on RN7SK gene expression in serum-starved HUVEC after 6 hrs by microarray analysis relative to control
HUVEC [13] = assay: Effect on TUBB2B gene expression in serum-starved HUVEC after 6 hrs by microarray analysis relative to control
HUVEC [14] = assay: Effect on PLA2G4C gene expression in serum-starved HUVEC after 6 hrs by microarray analysis relative to control; method in brief: as §3
HUVEC [15] = assay: Effect on HLA-B gene expression in serum-starved HUVEC after 24 hrs by microarray analysis relative to control; method in brief: as §1
HUVEC [16] = assay: Effect on F2RL1 gene expression in serum-starved HUVEC after 6 hrs by microarray analysis relative to control
Method in brief: (§4)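 Confluent serum-starved HUVEC (primary, pooled from 3–5 donors, passage ≤4) treated with 2 μM compound or DMSO vehicle in 2.5% FBS for 6 h or 24 h. Total RNA hybridized to Illumina Human-HT12 arrays, background-corrected, vst-transformed and rsn-normalized. Differential expression versus DMSO by moderated paired t-test (p < 0.05, |log2 fold change| > 0.5).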

HUVEC [17] = assay: Effect on LSS gene expression in serum-starved HUVEC after 24 hrs by microarray analysis relative to control; method in brief: as §3
HUVEC [18] = assay: Effect on GINS2 gene expression in serum-starved HUVEC after 24 hrs by microarray analysis relative to control; method in brief: as §1
HUVEC [19] = assay: Effect on CDCA8 gene expression in serum-starved HUVEC after 24 hrs by microarray analysis relative to control
Method in brief: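 Serum-starved confluent HUVEC (primary, pooled from 3–5 donors, passage ≤4) treated with 2 μM test compound or DMSO vehicle (working dilutions ≤0.1% v/v) in presence of 2.5% FBS for 6 h or 24 h; total RNA hybridized to Illumina Human-HT12 arrays; background correction, vst, rsn normalization; moderated paired t-test versus DMSO, thresholds p < 0.05 and log2 fold change >|0.5|.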

HUVEC [20] = assay: Effect on NSDHL gene expression in serum-starved HUVEC after 24 hrs by microarray analysis relative to control
HUVEC [21] = assay: Effect on GINS2 gene expression in serum-starved HUVEC after 6 hrs by microarray analysis relative to control; method in brief: as §1
HUVEC [22] = assay: Effect on SCD gene expression in serum-starved HUVEC after 24 hrs by microarray analysis relative to control
HUVEC [23] = assay: Effect on KRT18P55 gene expression in serum-starved HUVEC after 6 hrs by microarray analysis relative to control; method in brief: as §3
HUVEC [24] = assay: Effect on CTHRC1 gene expression in serum-starved HUVEC after 6 hrs by microarray analysis relative to control; method in brief: as §1
HUVEC [25] = assay: Effect on CDKN3 gene expression in serum-starved HUVEC after 6 hrs by microarray analysis relative to control; method in brief: as §2
HUVEC [26] = assay: Effect on LIPG gene expression in serum-starved HUVEC after 24 hrs by microarray analysis relative to control
HUVEC [27] = assay: Effect on AFAP1L1 gene expression in serum-starved HUVEC after 6 hrs by microarray analysis relative to control; method in brief: as §4
HUVEC [28] = assay: Effect on SPRY4 gene expression in serum-starved HUVEC after 24 hrs by microarray analysis relative to control
HUVEC [29] = assay: Effect on CD68 gene expression in serum-starved HUVEC after 24 hrs by microarray analysis relative to control; method in brief: as §2
HUVEC [30] = assay: Effect on SQLE gene expression in serum-starved HUVEC after 24 hrs by microarray analysis relative to control
HUVEC [31] = assay: Effect on KIF11 gene expression in serum-starved HUVEC after 6 hrs by microarray analysis relative to control; method in brief: as §1
HUVEC [32] = assay: Effect on AURKA gene expression in serum-starved HUVEC after 24 hrs by microarray analysis relative to control; method in brief: as §4
HUVEC [33] = assay: Effect on AIF1 gene expression in serum-starved HUVEC after 24 hrs by microarray analysis relative to control; method in brief: as §2
HUVEC [34] = assay: Effect on CD46 gene expression in serum-starved HUVEC after 6 hrs by microarray analysis relative to control; method in brief: as §2
HUVEC [35] = assay: Effect on CCNA2 gene expression in serum-starved HUVEC after 24 hrs by microarray analysis relative to control; method in brief: as §4
HUVEC [36] = assay: Effect on ACSS2 gene expression in serum-starved HUVEC after 6 hrs by microarray analysis relative to control; method in brief: as §2
HUVEC [37] = assay: Effect on ANKRD1 gene expression in serum-starved HUVEC after 24 hrs by microarray analysis relative to control; method in brief: as §2
HUVEC [38] = assay: Effect on RNA5S9 gene expression in serum-starved HUVEC after 24 hrs by microarray analysis relative to control

Question: Which results are given for COc1ccc(Cn2nc(-c3ccccc3)c3cc(Nc4ccc(N5CCN(C)CC5)cc4)nc(N4CCNCC4)c32)cc1?
Answer: log2FC (HUVEC [1]): -0.0444; log2FC (HUVEC [2]): -0.2889; log2FC (HUVEC [3]): 0.5309; log2FC (HUVEC [4]): 0.603; log2FC (HUVEC [5]): 0.0844

Question: COc1ccc(Cn2nc(-c3ccccc3)c3cc(Cl)nc(N4CCNCC4)c32)cc1 was tested. Which log2FC (HUVEC [6]) did it give?
Answer: 0.0778

Question: What about the “fold change (FC)” value (HUVEC [7]) of the same compound?
Answer: 0.127

Question: What about the “fold change (FC)” value (HUVEC [8]) of the same compound?
Answer: 0.0293

Question: What about the log2FC (HUVEC [9]) of the same compound?
Answer: 0.5185

Question: What about the log2FC (HUVEC [10]) of the same compound?
Answer: -0.0226

Question: And the log2FC (HUVEC [11])?
Answer: 0.526

Question: Which results are given for COc1ccc(Cn2nc(-c3ccccc3)c3cc(Nc4ccc(N5CCN(C)CC5)cc4)nc(N4CCN(C)CC4)c32)cc1?
Answer: log2FC (HUVEC [12]): -0.8368; fold change (FC) (HUVEC [13]): 0.219; fold change (FC) (HUVEC [14]): 0.3857; log2FC (HUVEC [15]): -0.5811; fold change (FC) (HUVEC [16]): 0.5398; log2FC (HUVEC [17]): 1.6178; log2FC (HUVEC [18]): -0.5372; fold change (FC) (HUVEC [19]): -0.8847; log2FC (HUVEC [20]): 1.1565; log2FC (HUVEC [21]): -0.1389; log2FC (HUVEC [22]): 1.4341; log2FC (HUVEC [23]): -0.0175; log2FC (HUVEC [24]): -0.0221; log2FC (HUVEC [25]): -0.0153; log2FC (HUVEC [26]): 1.1948; fold change (FC) (HUVEC [27]): 0.0116; fold change (FC) (HUVEC [28]): 0.9471; log2FC (HUVEC [29]): -0.8363; log2FC (HUVEC [30]): 1.0535 - 1.1624; fold change (FC) (HUVEC [31]): 0.073; fold change (FC) (HUVEC [32]): -0.6725; log2FC (HUVEC [33]): -0.7905; fold change (FC) (HUVEC [34]): 0.3593; fold change (FC) (HUVEC [35]): -0.7529; fold change (FC) (HUVEC [36]): 0.2037; log2FC (HUVEC [37]): 0.2203; log2FC (HUVEC [38]): 0.0013
